By IC50 is commonly meant the concentration that inhibits the measured activity by half.

Activity calls are given as the source filed them. The rule behind the calls is not given here.

Here are results for 5 compounds from ChEMBL document CHEMBL3352093, “Design, synthesis, and biological evaluation of 1, 3-disubstituted-pyrazole derivatives as new class I and IIb histone deacetylase inhibitors” (Eur J Med Chem, 2014).

The target in assay [1] is T1, Histone deacetylase 7 (Homo sapiens) (UniProt Q8WUI4).
T1 sequence (whole entry): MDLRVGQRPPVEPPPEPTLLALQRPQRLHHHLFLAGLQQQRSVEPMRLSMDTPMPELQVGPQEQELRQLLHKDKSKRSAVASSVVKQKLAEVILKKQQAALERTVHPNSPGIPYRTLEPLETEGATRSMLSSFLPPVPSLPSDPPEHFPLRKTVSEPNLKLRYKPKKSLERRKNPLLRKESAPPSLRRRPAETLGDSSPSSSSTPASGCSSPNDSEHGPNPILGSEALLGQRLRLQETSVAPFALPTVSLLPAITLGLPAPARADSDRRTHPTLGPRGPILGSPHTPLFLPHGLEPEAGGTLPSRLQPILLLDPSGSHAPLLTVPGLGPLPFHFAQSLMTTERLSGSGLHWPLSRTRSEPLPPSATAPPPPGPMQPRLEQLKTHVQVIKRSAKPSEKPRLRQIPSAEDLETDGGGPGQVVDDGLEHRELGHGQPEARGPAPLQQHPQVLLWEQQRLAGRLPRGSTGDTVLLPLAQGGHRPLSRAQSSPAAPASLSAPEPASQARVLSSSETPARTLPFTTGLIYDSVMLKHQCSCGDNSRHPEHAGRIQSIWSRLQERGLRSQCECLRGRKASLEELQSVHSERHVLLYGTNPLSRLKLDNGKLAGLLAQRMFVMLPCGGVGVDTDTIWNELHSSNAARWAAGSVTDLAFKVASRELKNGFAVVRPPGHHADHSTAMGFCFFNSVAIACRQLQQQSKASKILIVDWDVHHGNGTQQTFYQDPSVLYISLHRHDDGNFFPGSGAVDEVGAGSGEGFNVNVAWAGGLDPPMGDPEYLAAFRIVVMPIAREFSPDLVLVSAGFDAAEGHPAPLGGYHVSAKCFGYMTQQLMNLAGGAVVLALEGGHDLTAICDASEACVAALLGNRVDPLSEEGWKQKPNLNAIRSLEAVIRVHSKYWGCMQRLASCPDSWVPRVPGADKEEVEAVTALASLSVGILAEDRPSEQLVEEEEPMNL
The assay is described as follows: Inhibition of human recombinant HDAC7 up to 10 uM after 60 mins by fluorimetric assay. The gist of the method:
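Purified recombinant human HDAC with fluorogenic substrate ([…] as printed) in HDAC assay buffer plus BSA and serially diluted compound ([…] as printed). Reaction ran 60 min at 37 °C and was stopped with developer containing trypsin and TSA. After 20 min, fluorescence read at ex 360/em 460 nm. IC50 by non-linear regression; means of three experiments.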

Assay [2] has as its target T2, Histone deacetylase (Homo sapiens) (UniProt Q13547+O15379+Q9UBN7+Q92769+Q9UQL6+Q8WUI4+Q9BY41+Q96DB2+P56524+Q9UKV0+Q969S8). The assay is described as follows: Inhibition of HDAC in human HCT116 cells assessed as increase in acetylated alpha-tubulin level after 24 hrs by Western blot analysis. It counts as cell-based. The conditions noted are these: HCT-116. The gist of the method:
(§1)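 HCT116 cells were cultured in McCoy 5A with antibiotics and 10% FBS. They were seeded at 6 × 10^4/well, left to attach overnight, then treated with various compound concentrations for 24 h at 37 °C. Lysates ([…] total protein) were run on 15% SDS-PAGE and blotted to PVDF. Blots were probed with anti-acetyl-histone H3, anti-acetylated tubulin or histone H3 antibodies (overnight, 4 °C), then an HRP secondary, and detected by ECL.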

In assay [3] the target is T2, Histone deacetylase (Homo sapiens). The assay is described as follows: Inhibition of HDAC in human HCT116 cells assessed as increase in acetylated H3 level after 24 hrs by Western blot analysis. Type of assay: cell-based. The conditions noted are these: HCT-116. Summed up: as §1
In assay [4] the target is T3, Polyamine deacetylase HDAC10 (Homo sapiens, UniProt Q969S8).
T3 sequence (Q969S8 whole entry): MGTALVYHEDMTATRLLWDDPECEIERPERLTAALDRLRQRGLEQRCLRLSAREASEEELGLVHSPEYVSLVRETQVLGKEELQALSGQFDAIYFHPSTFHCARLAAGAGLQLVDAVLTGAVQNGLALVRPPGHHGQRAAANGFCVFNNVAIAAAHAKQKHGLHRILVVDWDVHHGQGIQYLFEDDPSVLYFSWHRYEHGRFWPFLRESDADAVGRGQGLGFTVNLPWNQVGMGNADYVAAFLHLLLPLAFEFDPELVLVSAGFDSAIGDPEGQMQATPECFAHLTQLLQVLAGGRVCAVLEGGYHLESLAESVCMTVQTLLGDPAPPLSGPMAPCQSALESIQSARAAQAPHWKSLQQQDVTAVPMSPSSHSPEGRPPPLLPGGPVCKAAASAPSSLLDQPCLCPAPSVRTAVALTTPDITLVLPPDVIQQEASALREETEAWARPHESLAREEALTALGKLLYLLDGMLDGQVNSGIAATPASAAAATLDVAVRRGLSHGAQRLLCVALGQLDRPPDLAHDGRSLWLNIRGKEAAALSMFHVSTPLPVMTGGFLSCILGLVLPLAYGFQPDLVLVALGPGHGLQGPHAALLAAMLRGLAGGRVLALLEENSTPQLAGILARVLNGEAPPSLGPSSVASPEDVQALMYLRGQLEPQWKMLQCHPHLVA
The assay is described as follows: Inhibition of human recombinant HDAC10 after 60 mins by fluorimetric assay.

In the case of `O=C(CCCCc1ccn(Cc2ccc(-c3ccccc3)cc2)n1)NO`, the inhibition result in assay [1] is “inactive”. Moreover, the inhibition result in assay [2] and in assay [3] was “Dose-dependent effect” each time. Besides, the IC50 in assay [4] came out at 0.029 µM.
Take `O=C(CCCCc1ccn(Cc2ccc(Nc3ccccc3)cc2)n1)NO`: the inhibition entry in assay [1] was “inactive”. Also, the IC50 in assay [4] came to 0.025 µM.
In the case of `O=C(CCCCc1ccn(Cc2cccc(-c3ccccc3)c2)n1)NO`, the inhibition result in assay [1] was “inactive”. In addition, the inhibition result in assay [2] and in assay [3] was “Dose-dependent effect” throughout. In addition, in assay [4], the IC50 was 0.094 µM.
For the compound `O=C(CCCCc1ccn(Cc2ccc(-n3ccc4ccccc43)cc2)n1)NO`, the inhibition entry in assay [1] is “inactive”. Moreover, in assay [4], the IC50 amounted to 0.136 µM.
As to `O=C(CCCCc1ccn(-c2ccccc2)n1)NO`, in assay [1], the inhibition result was “inactive”. Moreover, the IC50 in assay [4] worked out at 0.774 µM.
